Measured values taken from ChEMBL document CHEMBL4229377, “Design, synthesis and bioevaluation of 1,2,3,9-tetrahydropyrrolo[2,1-b]quinazoline-1-carboxylic acid derivatives as potent neuroprotective agents” (Eur J Med Chem, 2018).
The source made the active and inactive calls. No cut-off for these calls is given here.

How the values were obtained:
[1] = Half life in human liver microsomes at 10 uM preincubated for 10 mins followed by NADPH addition and measured up to 60 mins; assay type: ADME, microsome
In short: (§1)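 Human liver microsomes were incubated for 60 min with an NADPH regenerating system to derive T1/2 and CL (µL/min/mg). A no-cofactor sample, with buffer replacing NADPH, was run alongside over 60 min to give % parent remaining.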

[2] = test system: SH-SY5Y; assay: Neuroprotective activity against NMDA-induced cell damage in human SH-SY5Y cells assessed as cell viability at 0.1 uM preincubated for 6 hrs followed by NMDA addition and measured after 30 mins by MTT assay (reference value: 58.7 +/- 2.3%); assay type: functional; settings: read-out: Activity
[3] = target: Glutamate receptor ionotropic, NMDA 2B (Homo sapiens) (UniProt Q13224); assay: Antagonist activity at NR2B NMDA receptor in human SH-SY5Y cells assessed as inhibition of NMDA-induced intracellular Ca2+ influx at 10 uM incubated for 3 hrs prior to fluo-3AM dye addition for 30 mins followed by NMDA addition and measured every 5 secs by laser scanning confocal microscopic analysis; assay type: cell-based
In short: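 SH-SY5Y cells were loaded with fluo-3 AM, and cytoplasmic Ca²⁺ was followed as green fluorescence by laser scanning confocal microscopy over time. NMDA was added at 2 mM final to cells with or without compound pretreatment; n = 9 cells per group.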

[4] = test system: SH-SY5Y; assay: Neuroprotective activity against NMDA-induced cell damage in human SH-SY5Y cells assessed as cell viability at 10 uM preincubated for 6 hrs followed by NMDA addition and measured after 30 mins by MTT assay (reference value: 58.7 +/- 2.3%); assay type: functional; settings: read-out: Activity
[5] = test system: SH-SY5Y; assay: Neuroprotective activity against NMDA-induced cell damage in human SH-SY5Y cells assessed as cell viability at 1 uM preincubated for 6 hrs followed by NMDA addition and measured after 30 mins by MTT assay (reference value: 58.7 +/- 2.3%); assay type: functional; settings: read-out: Activity
[6] = Clearance in human liver microsomes at 10 uM preincubated for 10 mins followed by NADPH addition and measured up to 60 mins; assay type: ADME, microsome; settings: read-out: CLH; in short: as §1
[7] = test system: SH-SY5Y; assay: Neuroprotective activity against NMDA-induced cell damage in human SH-SY5Y cells assessed as cell viability at 100 uM preincubated for 6 hrs followed by NMDA addition and measured after 30 mins by MTT assay (reference value: 58.7 +/- 2.3%)
[8] = test system: SH-SY5Y; assay: Down regulation of NMDA-induced NR2B level in human SH-SY5Y cells at 0.1 to 10 uM preincubated for 6 hrs followed by NMDA addition and measured after 30 mins by Western blot analysis; assay type: functional, cell-based
In short: (§2)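 SH-SY5Y lysates were analysed by Western blot for NR2B expression and for p-ERK1/2 relative to total ERK. Data are means ± S.E.M., n = 3, compared against control and NMDA-treated groups.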

[9] = Metabolic stability in human liver microsomes assessed as parent compound remaining at 10 uM after 60 mins in absence of NADPH; assay type: ADME, microsome; settings: read-out: Stability; in short: as §1
[10] = target: Glutamate receptor ionotropic, NMDA 2B (Homo sapiens) (UniProt Q13224); assay: Antagonist activity at NR2B NMDA receptor in human SH-SY5Y cells assessed as inhibition of NMDA-induced decrease in ERK1/2 phosphorylation at 0.1 to 10 uM preincubated for 6 hrs followed by NMDA addition and measured after 30 mins by Western blot analysis; assay type: cell-based; in short: as §2

Sequence of Glutamate receptor ionotropic, NMDA 2B (Homo sapiens) (Q13224 27-1484 limits assumed): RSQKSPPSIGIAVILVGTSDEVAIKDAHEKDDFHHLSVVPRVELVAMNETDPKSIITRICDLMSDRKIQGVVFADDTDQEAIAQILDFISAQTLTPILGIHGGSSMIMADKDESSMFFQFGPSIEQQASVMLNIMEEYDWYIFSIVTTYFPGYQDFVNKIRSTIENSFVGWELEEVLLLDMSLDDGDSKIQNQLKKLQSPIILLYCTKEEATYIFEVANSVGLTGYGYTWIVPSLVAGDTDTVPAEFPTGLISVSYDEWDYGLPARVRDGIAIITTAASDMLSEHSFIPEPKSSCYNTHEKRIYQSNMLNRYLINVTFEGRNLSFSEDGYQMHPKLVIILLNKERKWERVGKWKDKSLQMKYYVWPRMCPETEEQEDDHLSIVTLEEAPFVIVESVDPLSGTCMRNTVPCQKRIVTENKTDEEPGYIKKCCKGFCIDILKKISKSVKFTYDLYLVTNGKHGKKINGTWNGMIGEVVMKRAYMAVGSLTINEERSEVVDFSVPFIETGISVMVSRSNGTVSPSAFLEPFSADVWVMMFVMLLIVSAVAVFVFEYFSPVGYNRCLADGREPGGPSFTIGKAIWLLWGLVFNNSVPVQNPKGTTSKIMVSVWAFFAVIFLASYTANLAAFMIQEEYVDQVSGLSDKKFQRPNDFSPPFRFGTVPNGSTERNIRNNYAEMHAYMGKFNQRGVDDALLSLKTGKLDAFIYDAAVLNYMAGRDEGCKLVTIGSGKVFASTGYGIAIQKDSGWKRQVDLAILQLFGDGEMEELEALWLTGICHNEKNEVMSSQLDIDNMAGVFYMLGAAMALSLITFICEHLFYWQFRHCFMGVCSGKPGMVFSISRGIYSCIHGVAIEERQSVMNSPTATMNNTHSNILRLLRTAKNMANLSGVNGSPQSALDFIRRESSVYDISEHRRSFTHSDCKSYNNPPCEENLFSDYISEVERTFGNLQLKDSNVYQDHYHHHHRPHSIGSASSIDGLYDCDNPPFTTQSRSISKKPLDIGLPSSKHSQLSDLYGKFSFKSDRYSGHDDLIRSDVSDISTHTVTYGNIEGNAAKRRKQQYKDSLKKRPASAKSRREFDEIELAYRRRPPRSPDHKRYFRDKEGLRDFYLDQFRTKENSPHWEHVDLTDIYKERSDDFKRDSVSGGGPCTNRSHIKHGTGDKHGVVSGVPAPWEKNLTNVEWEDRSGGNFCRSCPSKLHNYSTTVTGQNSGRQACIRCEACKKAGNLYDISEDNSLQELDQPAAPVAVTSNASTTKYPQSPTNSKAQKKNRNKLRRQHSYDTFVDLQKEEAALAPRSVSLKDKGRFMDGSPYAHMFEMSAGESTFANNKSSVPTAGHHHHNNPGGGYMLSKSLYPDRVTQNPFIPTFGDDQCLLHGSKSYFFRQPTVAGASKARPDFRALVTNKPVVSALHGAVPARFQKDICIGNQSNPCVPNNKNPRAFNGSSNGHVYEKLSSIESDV

| Compound | half-life at 10 µM [1] | viability at 0.1 µM [2] | inhibition [3] | viability at 10 µM [4] | viability at 1 µM [5] | microsomal CLint at 10 µM [6] | Activity [7] | Activity [8] | remaining at 1 h, 10 µM [9] | inhibition [10] |
| --- | --- | --- | --- | --- | --- | --- | --- | --- | --- | --- |
| O=C(NCCc1ccc(O)cc1)[C@@H]1CCC2=Nc3ccc(Br)cc3CN21 | 29.9 min | 75.8% | Active | 84.4% | 80% | 46.3 µL/min/mg | 78.6% | Active | 99.3% | Active |
| O=C(Nc1ccccc1)[C@@H]1CCC2=Nc3ccccc3CN21 | – | 68.7% | – | 60.4% | 71.4% | – | 54.6% | – | – | – |
| O=C(NCc1ccc(O)cc1)[C@@H]1CCC2=Nc3ccc(Br)cc3CN21 | – | 69% | – | 76% | 73.5% | – | 60% | – | – | – |
| O=C(NCCCc1ccccc1)[C@H]1CCC2=Nc3ccc(Br)cc3CN21 | – | 58.1% | – | 65.4% | 72.1% | – | 44.1% | – | – | – |
| O=C(NCc1ccccc1)[C@@H]1CCC2=Nc3ccccc3CN21 | – | 68.4% | – | 70.5% | 71.6% | – | 64.4% | – | – | – |
| O=C(N[C@H](CO)Cc1ccccc1)[C@@H]1CCC2=Nc3ccccc3CN21 | – | 67.1% | – | 79.6% | 82.6% | – | 72.4% | – | – | – |
| COc1ccc(CNC(=O)[C@H]2CCC3=Nc4ccccc4CN32)cc1 | – | 66.6% | – | 76.2% | 70.7% | – | 58.4% | – | – | – |
| C[C@@H]([C@@H](O)c1ccc(O)cc1)N1CCC(Cc2ccccc2)CC1 [(S)-IFENPRODIL] | 12.8 min | 71% | – | 79.5% | 72.7% | 109 µL/min/mg | 65.1% | – | 87.3% | – |
| O=C(NCc1ccc(O)cc1)[C@H]1CCC2=Nc3ccccc3CN21 | – | 65.2% | – | 64.2% | 68% | – | 60.9% | – | – | – |
| O=C(NCCCc1ccccc1)[C@@H]1CCC2=Nc3ccc(Br)cc3CN21 | – | 69.1% | – | 66.1% | 76.6% | – | 42.2% | – | – | – |
| N=C(NCc1ccc(O)cc1)[C@@H]1CCC2=Nc3ccccc3CN21 | – | 61.6% | – | 70.2% | 69.2% | – | 64.3% | – | – | – |
| COc1ccc(NC(=O)[C@@H]2CCC3=Nc4ccccc4CN32)cc1 | – | 64.7% | – | 66.4% | 72.7% | – | 48.4% | – | – | – |
| O=C(Nc1ccc(O)cc1)[C@H]1CCC2=Nc3ccc(Br)cc3CN21 | – | 61.7% | – | 68.3% | 71.3% | – | 66% | – | – | – |
| O=C(NCc1ccc(O)cc1)[C@H]1CCC2=Nc3ccc(Br)cc3CN21 | – | 75% | – | 67.4% | 78% | – | 56.9% | – | – | – |
| O=C(NCCc1ccc(O)cc1)[C@H]1CCC2=Nc3ccccc3CN21 | – | 65.2% | – | 70.5% | 80.7% | – | 68% | – | – | – |
| O=C(NCCc1ccc(F)cc1)[C@@H]1CCC2=Nc3ccccc3CN21 | – | 71.4% | – | 68.1% | 75.4% | – | 33.5% | – | – | – |
| O=C(NCCc1ccc(O)cc1)[C@H]1CCC2=Nc3ccc(Br)cc3CN21 | – | 67.8% | – | 78.2% | 74.5% | – | 81.5% | – | – | – |
| N=C(NCc1ccccc1)[C@@H]1CCC2=Nc3ccccc3CN21 | – | 61.6% | – | 68.8% | 68.6% | – | 66.4% | – | – | – |
